This note sets out measurements from ChEMBL document CHEMBL1155221, “Identification of novel indanylsulfonamide guanylhydrazones as potent 5-HT6 serotonin receptor antagonists” (J Med Chem, 2009).

What is called inhibition is the drop in the measured response relative to a control, in per cent. As usually defined, the pIC50 is −log10 of the IC50, conventionally taken in molar units. As usually defined, the pKi is the negative decadic logarithm of the Ki, by convention in mol/L.

Assay [1] deals with T1, 5-hydroxytryptamine receptor 6 (Homo sapiens, UniProt P50406). Kind of assay: Inhibition of [3H]LSD binding to human recombinant 5HT6 receptor expressed in HEK293 cells at 100 nM after 60 mins by liquid scintillation counting. It counts as cell-based. The method in brief: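 Single-point competition at 100 nM test compound against [3H]-LSD on membranes from HEK-293 cells expressing recombinant human 5-HT6 receptor. Percent inhibition of radioligand binding reported.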
T1 sequence (P50406 whole entry): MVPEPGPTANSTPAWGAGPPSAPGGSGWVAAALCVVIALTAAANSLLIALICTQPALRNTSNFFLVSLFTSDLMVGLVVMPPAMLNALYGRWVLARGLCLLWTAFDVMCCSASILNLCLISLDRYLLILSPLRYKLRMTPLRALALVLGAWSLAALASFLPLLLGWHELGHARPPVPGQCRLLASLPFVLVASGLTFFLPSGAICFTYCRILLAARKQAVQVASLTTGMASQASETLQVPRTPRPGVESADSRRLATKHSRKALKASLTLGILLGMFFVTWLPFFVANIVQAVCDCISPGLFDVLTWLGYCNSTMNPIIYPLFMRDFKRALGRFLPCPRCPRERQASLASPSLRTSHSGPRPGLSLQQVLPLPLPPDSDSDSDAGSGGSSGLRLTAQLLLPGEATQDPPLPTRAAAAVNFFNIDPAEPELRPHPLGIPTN

The target of assay [2] is T2, Adrenergic receptor alpha-2 (Homo sapiens, UniProt P08913+P18825+P18089).
T2 sequence (P08913 whole entry): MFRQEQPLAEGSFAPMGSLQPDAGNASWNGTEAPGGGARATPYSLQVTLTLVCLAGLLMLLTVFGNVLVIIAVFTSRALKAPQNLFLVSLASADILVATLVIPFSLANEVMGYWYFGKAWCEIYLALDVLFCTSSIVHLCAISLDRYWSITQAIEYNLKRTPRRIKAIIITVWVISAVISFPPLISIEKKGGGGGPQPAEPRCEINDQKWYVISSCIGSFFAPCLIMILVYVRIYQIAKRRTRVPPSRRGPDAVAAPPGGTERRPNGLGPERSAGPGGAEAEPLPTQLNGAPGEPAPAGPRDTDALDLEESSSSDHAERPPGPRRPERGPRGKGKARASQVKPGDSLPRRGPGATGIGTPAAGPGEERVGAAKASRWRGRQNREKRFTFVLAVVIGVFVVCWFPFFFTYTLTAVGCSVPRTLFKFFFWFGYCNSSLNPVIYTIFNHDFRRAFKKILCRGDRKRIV
T2 sequence (P18825 whole entry): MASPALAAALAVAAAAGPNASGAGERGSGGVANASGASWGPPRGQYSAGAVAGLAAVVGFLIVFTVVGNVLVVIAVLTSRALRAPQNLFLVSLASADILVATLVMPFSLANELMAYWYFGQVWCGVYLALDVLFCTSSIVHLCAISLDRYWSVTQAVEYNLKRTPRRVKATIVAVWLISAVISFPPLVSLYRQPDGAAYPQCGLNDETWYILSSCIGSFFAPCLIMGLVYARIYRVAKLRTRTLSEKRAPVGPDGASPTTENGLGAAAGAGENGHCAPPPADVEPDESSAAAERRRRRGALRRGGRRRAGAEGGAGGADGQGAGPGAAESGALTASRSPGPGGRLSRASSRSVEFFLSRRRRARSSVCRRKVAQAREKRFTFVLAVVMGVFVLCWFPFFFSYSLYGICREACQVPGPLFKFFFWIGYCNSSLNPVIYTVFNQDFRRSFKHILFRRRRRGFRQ
T2 sequence (P18089 whole entry): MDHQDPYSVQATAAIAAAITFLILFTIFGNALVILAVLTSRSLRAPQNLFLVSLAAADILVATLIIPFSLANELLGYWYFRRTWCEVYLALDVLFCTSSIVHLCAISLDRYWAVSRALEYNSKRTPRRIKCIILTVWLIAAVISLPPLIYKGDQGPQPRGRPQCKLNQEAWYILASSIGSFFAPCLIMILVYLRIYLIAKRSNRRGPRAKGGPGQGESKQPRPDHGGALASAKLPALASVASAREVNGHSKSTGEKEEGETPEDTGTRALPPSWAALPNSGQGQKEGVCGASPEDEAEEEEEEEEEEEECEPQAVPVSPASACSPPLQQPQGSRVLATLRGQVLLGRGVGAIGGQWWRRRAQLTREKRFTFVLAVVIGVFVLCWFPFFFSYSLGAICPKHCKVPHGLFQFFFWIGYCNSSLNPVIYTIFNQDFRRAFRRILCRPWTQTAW
Kind of assay: Inhibition of human alpha 2 adrenoceptor.

In assay [3] the target is T1, 5-hydroxytryptamine receptor 6. Kind of assay: Antagonist activity at human 5HT6 receptor expressed in HEK293F cells assessed as inhibition of 5-HT-stimulated cAMP production at […] after 30 mins by HTRF assay relative to (+/-)-6-chloro-N-(3-(1-methylpyrrolidin-3-yl)-1H-inden-5-yl)imidazo[2,1-b]thiazole-5-sulfonamide. It is filed as functional, cell-based.
Assay [4] addresses T3, 5-hydroxytryptamine receptor 1A (Homo sapiens, UniProt P08908).
T3 sequence (P08908 whole entry): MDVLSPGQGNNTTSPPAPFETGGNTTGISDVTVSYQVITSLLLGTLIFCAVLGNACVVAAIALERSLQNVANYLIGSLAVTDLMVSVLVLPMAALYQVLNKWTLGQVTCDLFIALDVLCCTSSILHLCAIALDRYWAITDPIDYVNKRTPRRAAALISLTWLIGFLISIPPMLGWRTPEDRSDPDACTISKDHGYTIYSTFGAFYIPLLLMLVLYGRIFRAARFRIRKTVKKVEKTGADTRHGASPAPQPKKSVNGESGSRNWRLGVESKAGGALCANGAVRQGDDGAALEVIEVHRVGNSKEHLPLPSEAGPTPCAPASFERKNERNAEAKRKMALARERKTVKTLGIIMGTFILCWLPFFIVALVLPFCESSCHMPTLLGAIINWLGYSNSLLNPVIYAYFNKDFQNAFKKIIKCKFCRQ
In words: Inhibition of human 5HT1A receptor.

Assay [5] addresses T1, 5-hydroxytryptamine receptor 6. In words: Displacement of [3H]LSD from human recombinant 5HT6 receptor expressed in HEK293 cells after 60 mins by liquid scintillation counting. It counts as cell-based. The procedure, abridged: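 Competition binding on membranes from HEK-293 cells expressing recombinant human 5-HT6 receptor, with [3H]-LSD as radioligand. […] Values are mean ± SEM of three experiments.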
(Displacement assays read how much labelled ligand stays bound in the presence of the test substance.)

The target is the same in assay [6]. Kind of assay: Antagonist activity at human 5HT6 receptor expressed in HEK293F cells assessed as inhibition of 5-HT-stimulated cAMP production after 30 mins by HTRF assay. It is filed as functional, cell-based. The method in brief: (§1)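 HEK-293F cells stably expressing human 5-HT6 receptor. Compounds were tested against 5-HT-stimulated cAMP production, with cAMP read by homogeneous time-resolved fluorescence (HTRF). Antagonism expressed as Imax and IC50. Data are mean ± SEM of three experiments.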
(In general: cAMP levels reflect the balance of adenylyl cyclase and phosphodiesterase activity.)

Assay [7] shares this target. Kind of assay: Displacement of [3H]LSD from human cloned 5HT6 receptor expressed in human HeLa cells. It is filed as cell-based.
Assay [8] has the same target. Kind of assay: Antagonist activity at human 5HT6 receptor expressed in HEK293F cells assessed as inhibition of 5-HT-stimulated cAMP production at […] after 30 mins by HTRF assay. It is filed as functional, cell-based. The procedure, abridged: as §1
Assay [9] deals with T4, 5-hydroxytryptamine receptor 2C (Homo sapiens, UniProt P28335).
T4 sequence (P28335 whole entry): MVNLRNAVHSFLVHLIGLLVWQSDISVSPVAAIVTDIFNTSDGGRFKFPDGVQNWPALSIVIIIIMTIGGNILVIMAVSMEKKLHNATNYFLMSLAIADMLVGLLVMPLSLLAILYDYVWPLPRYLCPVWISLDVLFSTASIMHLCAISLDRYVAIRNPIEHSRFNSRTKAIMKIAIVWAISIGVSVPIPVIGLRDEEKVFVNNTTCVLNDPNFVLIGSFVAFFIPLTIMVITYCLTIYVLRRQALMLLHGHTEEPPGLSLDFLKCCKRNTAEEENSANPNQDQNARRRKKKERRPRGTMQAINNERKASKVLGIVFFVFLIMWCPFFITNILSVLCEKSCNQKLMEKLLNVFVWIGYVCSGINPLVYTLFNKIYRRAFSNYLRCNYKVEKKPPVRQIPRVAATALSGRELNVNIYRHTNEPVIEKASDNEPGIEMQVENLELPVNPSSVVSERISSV
Kind of assay: Inhibition of human 5HT2C receptor.

Assay [10] concerns the target Sodium-dependent serotonin transporter (Homo sapiens, UniProt P31645). Kind of assay: Inhibition of human SERT.

pIC50, pKi: −log10 of the molar value.

Sodium-dependent serotonin transporter, sequence (P31645 whole entry): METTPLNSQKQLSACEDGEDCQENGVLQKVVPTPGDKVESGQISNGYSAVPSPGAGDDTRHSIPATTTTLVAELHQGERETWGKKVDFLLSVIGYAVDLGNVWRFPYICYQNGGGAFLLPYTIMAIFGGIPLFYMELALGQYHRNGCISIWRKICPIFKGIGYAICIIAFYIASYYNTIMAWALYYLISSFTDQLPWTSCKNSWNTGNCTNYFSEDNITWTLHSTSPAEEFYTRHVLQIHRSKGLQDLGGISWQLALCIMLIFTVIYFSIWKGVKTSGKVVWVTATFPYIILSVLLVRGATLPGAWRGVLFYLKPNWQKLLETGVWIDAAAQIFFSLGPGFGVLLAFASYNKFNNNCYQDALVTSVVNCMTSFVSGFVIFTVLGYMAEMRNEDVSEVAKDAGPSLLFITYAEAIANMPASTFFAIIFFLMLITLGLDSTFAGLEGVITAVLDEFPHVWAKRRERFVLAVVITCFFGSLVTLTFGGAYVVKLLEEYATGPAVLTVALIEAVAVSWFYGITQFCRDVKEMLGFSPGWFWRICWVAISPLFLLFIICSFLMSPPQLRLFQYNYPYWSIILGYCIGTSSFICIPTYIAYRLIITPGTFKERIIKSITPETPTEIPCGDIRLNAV

As for `Cl.N=C(N)N/N=C1\CCc2ccc(NS(=O)(=O)c3ccc4ccccc4c3)cc21`, in assay [1], the inhibition is more than 80%. The pIC50 is less than 6.00 in assay [2], less than 6.00 in assay [4] and 7.28 in assay [6]. The Imax in assay [3] worked out at 127%. Further, the negative-log Ki (pKi) in assay [5] is 7.21.
Consider `CN1CCOc2ccc(S(=O)(=O)Nc3ccc4c(c3)/C(=N\NC3=NCCN3)CC4)cc21`, for which the inhibition in assay [1] was more than 80%. In [5], the pKi was 7.15.
Take `C/C(=N\NC(=N)N)c1cn(S(=O)(=O)c2c(Cl)nc3sccn23)c2ccccc12`: in assay [7], the pKi was not below 8.10.
`CN1CCOc2ccc(S(=O)(=O)Nc3ccc4c(c3)/C(=N/NC(=N)N)CC4)cc21`: the inhibition in assay [1] is more than 80%. In assay [3], the Imax was determined as 187%. Besides, the pIC50 in [4] was less than 6.00; in [6], 6.24. For the same compound, the negative logarithm of the Ki (pKi) in [5] is 7.59.
On to `COc1ccc(S(=O)(=O)Nc2ccc3[nH]cc(/C(C)=N/NC(=N)N)c3c2)cc1`, for which the negative logarithm of the Ki (pKi) in assay [7] is 9.00.
On the same count and under the same terms, the figure for `C/C(=N\NC(=N)N)c1cn(S(=O)(=O)c2ccc(N)cc2)c2ccccc12` is not below 8.10.
For `CC1(C)C/C(=N\NC2=NCCN2)c2cc(NS(=O)(=O)c3c(Cl)nc4sccn34)ccc21`, in assay [1], the inhibition worked out at 77%.
For `CN1CCC(C2=CCc3ccc(NS(=O)(=O)c4c(Cl)nc5sccn45)cc32)C1` (configuration not stated), the inhibition in assay [1] was more than 80%. In addition, the Imax in assay [8] is 100%. Moreover, the pKi in [5] was 8.52. Moreover, the pIC50 in assay [6] is 5.80.
In the case of `Cl.N=C(N)N/N=C1\CCc2cc(NS(=O)(=O)c3c(Cl)nc4sccn34)ccc21`, the inhibition in assay [1] was more than 80%. The pIC50 is less than 6.00 in [2], less than 5.00 in assay [4] and 7.33 in assay [6]. Moreover, in [3], the Imax was found to be 173%. For the same compound, the pKi in assay [5] was 8.59.
With `N=C(N)N/N=C1\CCc2c(NS(=O)(=O)c3c(Cl)nc4sccn34)cccc21`, in [1], the inhibition is 2%.
Turning to `CN(c1ccc2c(c1)/C(=N/NC(=N)N)CC2)S(=O)(=O)c1c(Cl)nc2sccn12.Cl`, the inhibition in [1] was more than 80%. For the same compound, the pIC50 is less than 6.00 in [2], less than 6.00 in assay [4] and 7.27 in [6]. Moreover, the Imax in assay [3] is 102%. The negative logarithm of the Ki (pKi) in assay [5] is 8.39.
In the case of `CC1(C)C/C(=N\NC(=N)N)c2cc(NS(=O)(=O)c3c(Cl)nc4sccn34)ccc21.Cl`, the pIC50 in [9] was less than 6.00; in assay [4], less than 6.00; in assay [10] it was less than 5.00; in assay [6], 6.62. Besides, in [1], the inhibition is more than 80%. For the same compound, the IC50 in assay [2] is more than 1 ×10⁴ nM. In addition, the Imax in assay [3] was found to be 146%. Besides, the pKi in assay [5] was 8.28.
